# Assay results taken from ChEMBL document CHEMBL1153118, “Antimalarial activity of azadipeptide nitriles” (Bioorg Med Chem Lett, 2010).
# Key:
# Plasmodium falciparum [1] = experiment: Antimalarial activity against Plasmodium falciparum 3D7 infected in erythrocytes assessed as inhibition of [3H]hypoxanthine incorporation by microbeta liquid scintillation counter; type: functional, organism-based
# Procedure, shortened: (§1)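 Growth inhibition was measured by a standard isotopic assay on cultured P. falciparum-infected erythrocytes, with results reported as IC50 values.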
# [2] = Inhibition of Plasmodium falciparum recombinant falcipain-3 by microtiter plate spectrofluorimetry
# [3] = Inhibition of Plasmodium falciparum recombinant falcipain-2 by microtiter plate spectrofluorimetry
# Papain = target: T1, Papain (Carica papaya, UniProt P00784); experiment: Inhibition of Carica papaya papain by microtiter plate spectrofluorimetry
# T1 sequence (P00784 whole entry): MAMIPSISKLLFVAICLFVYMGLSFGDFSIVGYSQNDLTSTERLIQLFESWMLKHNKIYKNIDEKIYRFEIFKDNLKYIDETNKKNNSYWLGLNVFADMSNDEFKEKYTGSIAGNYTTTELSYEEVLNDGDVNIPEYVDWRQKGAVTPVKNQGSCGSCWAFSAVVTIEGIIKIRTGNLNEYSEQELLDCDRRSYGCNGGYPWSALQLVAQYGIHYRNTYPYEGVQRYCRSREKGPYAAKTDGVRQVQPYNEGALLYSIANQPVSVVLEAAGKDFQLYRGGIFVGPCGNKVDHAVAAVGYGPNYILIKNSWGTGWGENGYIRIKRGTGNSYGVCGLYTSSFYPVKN
# Plasmodium falciparum [4] = experiment: Antimalarial activity against Plasmodium falciparum Dd2 infected in erythrocytes assessed as inhibition of [3H]hypoxanthine incorporation by microbeta liquid scintillation counter; type: functional, organism-based; procedure, shortened: as §1
SMILES,IC50 (Plasmodium falciparum [1]),IC50 [2],IC50 [3],Ki (Papain),IC50 (Plasmodium falciparum [4])
CC(C)C[C@H](NC(=O)OCc1ccccc1)C(=O)N(C)N(C)C#N,16 µM,1.9 µM,0.059 µM,0.0082 µM,18 µM
CN(C#N)N(C)C(=O)[C@H](Cc1ccccc1)NC(=O)OCc1ccccc1,9.8 µM,18 µM,0.57 µM,0.0039 µM,15 µM
CN(C(=O)[C@H](Cc1ccccc1)NC(=O)OCc1ccccc1)N(C#N)CCc1ccccc1,5.3 µM,0.3 µM,0.43 µM,0.0063 µM,3.6 µM
C[C@@H](C#N)N(C)C(=O)[C@H](Cc1ccccc1)NC(=O)OCc1ccccc1,> 25 µM,> 50 µM,> 50 µM,750 µM,> 25 µM
C[C@@H](C#N)NC(=O)[C@H](Cc1ccccc1)NC(=O)OCc1ccccc1,> 25 µM,16 µM,28 µM,2.2 µM,> 25 µM
CN(C(=O)[C@H](Cc1ccccc1)NC(=O)OCc1ccccc1)N(C#N)Cc1ccccc1,7.1 µM,1.6 µM,1 µM,0.042 µM,7.5 µM
CCCCCN(C#N)N(C)C(=O)[C@H](Cc1ccccc1)NC(=O)OCc1ccccc1,2.9 µM,0.11 µM,0.31 µM,0.01 µM,2.1 µM
